The text below walks through data of ChEMBL document CHEMBL4609990, “Design and synthesis of cyanamides as potent and selective N-acylethanolamine acid amidase inhibitors” (Bioorg Med Chem, 2020).

Series [1] has as its target T1, N-acylethanolamine-hydrolyzing acid amidase (Homo sapiens, UniProt Q02083).
T1 sequence (Q02083 whole entry): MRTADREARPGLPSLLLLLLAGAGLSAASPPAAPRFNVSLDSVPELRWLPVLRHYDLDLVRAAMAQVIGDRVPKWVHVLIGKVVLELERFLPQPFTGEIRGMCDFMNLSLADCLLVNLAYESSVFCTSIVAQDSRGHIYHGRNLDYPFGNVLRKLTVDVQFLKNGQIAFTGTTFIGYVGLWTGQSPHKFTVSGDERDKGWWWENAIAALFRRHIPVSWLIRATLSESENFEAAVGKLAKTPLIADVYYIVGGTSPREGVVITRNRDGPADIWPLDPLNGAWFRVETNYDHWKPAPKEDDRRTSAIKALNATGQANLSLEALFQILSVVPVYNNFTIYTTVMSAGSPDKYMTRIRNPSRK
The series is described as follows: Inhibition of activated human NAAA using fluorogenic PAMCA and N-4-methylcoumarin as substrate incubated for 90 mins by fluorescence based assay. The gist of the method:
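Purified activated hNAAA (final 0.25 µg/mL) in 100 mM citrate-phosphate pH 4.5, 3 mM DTT, 0.1% Triton X-100, 0.05% BSA, 150 mM NaCl; compound in DMSO preincubated 90 min at room temperature. PAMCA added (final 5 µM), reaction at 37 °C for 90 min, fluorescence ex 360/em 460 nm read every 10 min. RFU converted to AMC via AMC standard curve. IC50 from eight concentrations, triplicate.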

Series [2] deals with T2, Monoglyceride lipase (Homo sapiens) (UniProt Q99685).
T2 sequence (whole entry): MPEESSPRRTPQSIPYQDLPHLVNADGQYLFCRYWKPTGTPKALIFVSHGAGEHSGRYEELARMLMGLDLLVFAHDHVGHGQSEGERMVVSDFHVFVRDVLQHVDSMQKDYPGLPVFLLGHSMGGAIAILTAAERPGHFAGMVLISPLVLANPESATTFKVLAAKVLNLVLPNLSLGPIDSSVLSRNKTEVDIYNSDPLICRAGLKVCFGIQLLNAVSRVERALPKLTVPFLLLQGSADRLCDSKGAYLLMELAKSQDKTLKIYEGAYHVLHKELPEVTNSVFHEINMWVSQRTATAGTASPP
The experiment in a line: Inhibition of recombinant human hexaHis-tagged MGL expressed in Escherichia coli BL21 (DE3) at 1 uM using fluorogenic AHMMCE as substrate preincubated for 1 hr followed by substrate addition by fluorimetric assay relative to control. Summed up:
(§1)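 Human recombinant MGL expressed in E. coli and purified; fluorometric assay using arachidonoyl 7-hydroxy-6-methoxy-4-methylcoumarin ester (AHMMCE) as substrate; IC50 by curve fitting, or percent inhibition at 1 µM.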

Series [3] addresses T3, Fatty-acid amide hydrolase 1 (Homo sapiens) (UniProt O00519).
T3 sequence (whole entry): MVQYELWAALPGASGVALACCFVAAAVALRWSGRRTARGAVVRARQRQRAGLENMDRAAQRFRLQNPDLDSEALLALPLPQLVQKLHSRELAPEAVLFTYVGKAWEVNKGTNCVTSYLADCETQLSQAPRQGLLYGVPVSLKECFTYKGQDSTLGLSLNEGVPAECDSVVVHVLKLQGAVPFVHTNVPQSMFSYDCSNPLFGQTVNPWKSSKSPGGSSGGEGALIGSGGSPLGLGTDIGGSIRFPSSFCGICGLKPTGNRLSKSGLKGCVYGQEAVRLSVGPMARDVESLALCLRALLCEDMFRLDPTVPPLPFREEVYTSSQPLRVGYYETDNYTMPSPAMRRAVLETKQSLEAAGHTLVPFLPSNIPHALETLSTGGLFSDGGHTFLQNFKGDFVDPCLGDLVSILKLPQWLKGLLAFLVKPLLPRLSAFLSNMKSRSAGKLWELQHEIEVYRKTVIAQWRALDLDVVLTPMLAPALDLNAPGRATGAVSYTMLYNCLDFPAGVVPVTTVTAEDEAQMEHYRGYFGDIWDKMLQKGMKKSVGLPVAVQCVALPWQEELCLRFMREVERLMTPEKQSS
The experiment in a line: Inhibition of recombinant human FAAH expressed in Escherichia coli at 1 uM using fluorogenic AAMCA as substrate by fluorimetric assay relative to control. The gist of the method:
(§2)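 Human recombinant FAAH expressed in E. coli and purified; fluorometric assay with arachidonoyl 7-amino-4-methylcoumarin amide (AAMCA) as substrate; IC50 by curve fitting, or percent inhibition at 1 µM.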

Series [4] can be described thus: Half life in human plasma by HPLC analysis.
The nature of series [5]: Half life in human liver microsomes at 1 uM in presence of NADPH by LC-MS/MS. (In general: Microsomes from liver hold many membrane-bound enzymes, among them those of drug oxidation.)
A short description of series [6]: Half life in rat liver microsomes at 1 uM in presence of NADPH by LC-MS/MS.
A short description of series [7]: Half life in artificial gastric fluid by HPLC analysis. Type of series: physicochemical. The gist of the method: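 Compound at 200 μM incubated in artificial gastric juice; reaction quenched with acetonitrile and samples analysed by HPLC to estimate half-life (min).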
Series [8] has as its target T4, N-acylethanolamine-hydrolyzing acid amidase (Homo sapiens) (UniProt Q02083).
T4 sequence (whole entry): T1 sequence (Q02083 whole entry)
The series is described as follows: Irreversible inhibition of activated human NAAA assessed as ratio of Kinact/Ki using fluorogenic PAMCA and N-4-methylcoumarin as substrate.

Series [9] can be described thus: Half life in rat plasma by HPLC analysis.
Series [10] deals with T5, Fatty-acid amide hydrolase 1 (Homo sapiens, UniProt O00519).
T5 sequence (O00519 whole entry): T3 sequence (whole entry)
The series is described as follows: Inhibition of recombinant human FAAH expressed in Escherichia coli using fluorogenic AAMCA as substrate by fluorimetric assay. The gist of the method:
as §2

The species entered for series [11] is Homo sapiens. The experiment in a line: Selectivity index, ratio of IC50 for recombinant human FAAH expressed in Escherichia coli using fluorogenic AAMCA as substrate by fluorimetric assay to IC50 human NAAA using fluorogenic PAMCA and N-4-methylcoumarin as substrate incubated for 90 mins by fluorescence based assay.
The species entered for series [12] is Homo sapiens. The experiment in a line: Selectivity index, ratio of IC50 for human hexaHis-tagged MGL expressed in Escherichia coli BL21 (DE3) using fluorogenic AHMMCE as substrate preincubated for 1 hr followed by substrate addition by fluorimetric assay to IC50 human NAAA using fluorogenic PAMCA and N-4-methylcoumarin as substrate incubated for 90 mins by fluorescence based assay.

For series [13], the species on record is Homo sapiens. The series is described as follows: Selectivity index, ratio of IC50 for full length human ABHD6 using AHMMCE as substrate preincubated for 1 hr followed by substrate addition by fluorimetric assay to IC50 human NAAA using fluorogenic PAMCA and N-4-methylcoumarin as substrate incubated for 90 mins by fluorescence based assay.
The species named for series [14] is Homo sapiens. The experiment in a line: Selectivity index, ratio of IC50 for human Cathepsin K using […] as substrate preincubated with enzyme for 90 mins followed by substrate addition by fluorimetry analysis to IC50 human NAAA using fluorogenic PAMCA and N-4-methylcoumarin as substrate incubated for 90 mins by fluorescence based assay.
Another series addresses T6, Monoglyceride lipase (Homo sapiens, UniProt Q99685).
T6 sequence (Q99685 whole entry): T2 sequence (whole entry)
The experiment in a line: Inhibition of recombinant human hexaHis-tagged MGL expressed in Escherichia coli BL21 (DE3) using fluorogenic AHMMCE as substrate preincubated for 1 hr followed by substrate addition by fluorimetric assay. Summed up: as §1

The target in series [15] is T1, N-acylethanolamine-hydrolyzing acid amidase. The series is described as follows: Inhibition of NAAA (unknown origin).
Another series has as its target T7, Cathepsin K (Homo sapiens, UniProt P43235).
T7 sequence (P43235 whole entry): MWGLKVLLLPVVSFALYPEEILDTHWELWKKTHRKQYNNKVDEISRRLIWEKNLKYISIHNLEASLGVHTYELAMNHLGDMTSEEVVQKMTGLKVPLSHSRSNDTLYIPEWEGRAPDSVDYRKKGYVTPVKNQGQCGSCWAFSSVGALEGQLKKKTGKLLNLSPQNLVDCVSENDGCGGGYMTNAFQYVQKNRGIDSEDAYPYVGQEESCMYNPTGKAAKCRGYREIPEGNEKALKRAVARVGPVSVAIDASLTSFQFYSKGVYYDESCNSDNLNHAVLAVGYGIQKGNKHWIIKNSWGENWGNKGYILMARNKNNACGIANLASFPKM
The series is described as follows: Inhibition of recombinant human Cathepsin K using Z-Phe-Arg-AMC as substrate preincubated with enzyme for 120 mins followed by substrate addition by fluorimetry analysis.

On to `N#CN1CC(OCc2ccc(-c3ccc4c(c3)OCCO4)cc2)(c2ccccc2)C1`, for which the IC50 in series [1] worked out at 6.1 nM. Further, the inhibition is 13.5% in series [2] and 99% in [3].
Regarding `COc1cccc(-c2ccc(C(=O)NC3(C)CN(C#N)C3)cc2)c1`, in series [1], 1.58 nM corresponded to half-maximal inhibition (IC50). In series [4], this molecule gave a half-life of 902 min. Also, the results for the inhibition in series [2] and in [3] were 11% and 23%, respectively.
In [1], `COc1ccc(-c2ccc3c(c2)CN(C2CN(C#N)C2)C3)cc1F` came in with an IC50 of 1.6 nM. The results for the half-life at 1 µM in [5] (microsomes) and in series [6] (microsomes) were 14.7 min and 4.4 min, respectively.
Take `COc1cccc(-c2ccc(COC3CN(C#N)C3)cc2)c1`: the midpoint of inhibition in series [1], the IC50, lay at 0.89 nM. For the same molecule, the half-life in [7] came out at 450 min; in [4], 204 min; in series [9], 189 min. The Ratio in series [8] worked out at 3.05 ×10⁶ /M/s. The half-life at 1 µM in series [5] (microsomes) turned out to be 11.2 min; in series [6] (microsomes) it was 10 min.
For the molecule `COc1cccc(-c2ccc(COC3(c4ccccc4)CN(C#N)C3)cc2)c1`, the IC50 is 9.1 nM in series [1] and 61 nM in series [10]. Besides, the half-life at 1 µM in series [5] (microsomes) is 15.3 min; in [6] (microsomes) it was 14.5 min. Also, the inhibition in series [2] was found to be 19.5%.
For the molecule `COc1cccc(-c2ccc(C(=O)N3CCC34CN(C#N)C4)cc2)c1`, the IC50 in [1] stood at 6.5 nM. Also, the half-life in series [4] is 458 min. In addition, the inhibition in series [2] worked out at 4%; in [3], 6%. Also, the Ratio IC50 in the series filed under Homo sapiens [11], in the series filed under Homo sapiens [12], in the series filed under Homo sapiens [13] and in the series listed under Homo sapiens [14] was greater than 100 each time.
As for `COc1cccc(-c2ccc(COC3(C)CN(C#N)C3)cc2)c1`, the IC50 in series [1] came out at 1.8 nM; on Monoglyceride lipase it was 1060 nM; in series [10], 0.36 nM. The Ratio IC50 in the series filed under Homo sapiens [11] is 0.2; in the series filed under Homo sapiens [12] it was 500; in the series listed under Homo sapiens [14] it was 50.
For the molecule `COc1cccc(-c2ccc(S(=O)(=O)N3CCC34CN(C#N)C4)cc2)c1`, the IC50 came out at 2.8 nM in [1] and 10.2 nM in series [10]. The same molecule returned a half-life in [4] of 180 min. The inhibition in [2] worked out at 14%. The Ratio IC50 in the series listed under Homo sapiens [12], in the series listed under Homo sapiens [13] and in the series listed under Homo sapiens [14] was greater than 100 in each case.
The molecule `N#CN1CC(OCc2ccc(-c3ccc(C(F)(F)F)cc3)cc2)C1` gave an IC50 in [1] of 1.6 nM. For the same molecule, in series [8], the Ratio was 2.74 ×10⁶ /M/s. Further, the half-life at 1 µM in [5] (liver microsomes) was 6.8 min; in series [6] (liver microsomes) it was 8.9 min.
In turn, `N#CN1CC(OCc2ccc(-c3ccc4c(c3)OCO4)cc2)(c2ccccc2)C1` yielded an IC50 in series [1] of 9.2 nM. The inhibition in series [2] was determined as 59%; in series [3], 99%.
`C[C@H]1[C@H](NC(=O)OCCCCC2CCCCC2)C(=O)N1c1cccc(S(C)(=O)=O)c1` yielded an IC50 in series [15] of 6 nM.
`COc1cccc(-c2ccc(S(=O)(=O)NC3(C)CN(C#N)C3)cc2)c1`: the IC50 is 3.2 nM in [1] and 17.8 nM in series [10]. In series [4], this molecule displayed a half-life of 221 min. For the same molecule, in series [2], the inhibition turned out to be 19%. The Ratio IC50 in the series filed under Homo sapiens [12], in the series listed under Homo sapiens [13] and in the series listed under Homo sapiens [14] was greater than 100 each time.
In turn, `COc1cccc(-c2ccc(COC3CN(C#N)C3)c(F)c2)c1` came in with an IC50 in [1] of 0.47 nM. In addition, the half-life in [7] came out at 271 min.
In the case of `N#CN1CC(CNS(=O)(=O)c2ccccc2)C1`, the IC50 at Cathepsin K was found to be 50 nM.

As a reminder, the IC50 is the concentration that inhibits the measured activity by half. As a reminder, the inhibition is how much of the control response was suppressed. A word on the half-life: it is the time in which the quantity being followed falls by half.
